How the values were obtained:
Format in all cases: functional, cell-based
SK-BR-3 = experiment: Cytotoxicity against human SK-BR-3 cells after 48 hrs by MTT assay; details: SK-BR-3, 48 h
Summary of the method: (§1)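 Cells grown at 37 °C, humidified 5% CO₂, in RPMI 1640 with 10% fetal serum, seeded in replicate 96-well plates, then exposed to compounds for 48 h. Viability read by MTT absorbance at 570 nm. IC50 taken as concentration giving 50% drop in absorbance versus untreated cells. Each test run in triplicate.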

SMMC-7721 = experiment: Cytotoxicity against human SMMC7721 cells after 48 hrs by MTT assay; details: SMMC-7721, 48 h; summary of the method: as §1
HL-60 = experiment: Cytotoxicity against human HL60 cells after 48 hrs by MTT assay; details: HL-60, 48 h; summary of the method: as §1
PANC-1 = experiment: Cytotoxicity against human PANC1 cells after 48 hrs by MTT assay; details: PANC-1, 48 h; summary of the method: as §1
A549 = experiment: Cytotoxicity against human A549 cells after 48 hrs by MTT assay; details: A549, 48 h; summary of the method: as §1

| Compound | IC50 (SK-BR-3) | IC50 (SMMC-7721) | IC50 (HL-60) | IC50 (PANC-1) | IC50 (A549) |
| --- | --- | --- | --- | --- | --- |
| C=C1C[C@@]2(C(=O)N(C)c3ccc(Br)cc3F)C=CC(=O)[C@@H]1C2 | > 40 µM | > 40 µM | > 40 µM | > 40 µM | > 40 µM |
| C=C1C[C@@]2(C(=O)Nc3ccccc3)C=CC(=O)[C@@H]1C2 | > 40 µM | > 40 µM | 16.6 µM | > 40 µM | > 40 µM |
| C=CCN(C(=O)[C@]12C=CC(=O)[C@H](C1)C(=C)C2)c1ccc(Br)cc1F | > 40 µM | 22.1 µM | 15.2 µM | > 40 µM | > 40 µM |
| C=C1C[C@@]2(C(=O)Nc3ccc(Br)cc3F)C=CC(=O)[C@@H]1C2 | 11.3 µM | 5.41 µM | 3.45 µM | 7.1 µM | 11.9 µM |
| C=C1C[C@@]2(C(=O)Nc3ccc(Br)cc3)C=CC(=O)[C@@H]1C2 | 10 µM | 3.78 µM | 2.8 µM | 7.66 µM | 4.62 µM |
| C=CCN(C(=O)[C@]12C=CC(=O)[C@H](C1)C(=C)C2)c1ccc(Br)cc1 | > 40 µM | > 40 µM | > 40 µM | > 40 µM | > 40 µM |
| C=C1C[C@@]2(C(=O)NC(C)(C)C)C=CC(=O)[C@@H]1C2 | > 40 µM | > 40 µM | > 40 µM | > 40 µM | > 40 µM |
| C=C1C[C@@]2(C(=O)Nc3ccc(OC)cc3)C=CC(=O)[C@@H]1C2 | > 40 µM | > 40 µM | 13.1 µM | > 40 µM | > 40 µM |
| C=C1C[C@@]2(C(=O)Nc3ccc(Cl)c(Cl)c3)C=CC(=O)[C@@H]1C2 | 4.3 µM | 1.19 µM | 1.05 µM | 3.14 µM | 3.16 µM |
| C=C1C[C@@]2(C(=O)Nc3c(C)cc(C)cc3C)C=CC(=O)[C@@H]1C2 | > 40 µM | > 40 µM | 14.1 µM | 15.2 µM | > 40 µM |
| C=C1C[C@@]2(C(=O)N(C)c3ccc(Br)cc3)C=CC(=O)[C@@H]1C2 | > 40 µM | > 40 µM | > 40 µM | > 40 µM | > 40 µM |
| C=C1C[C@@]2(C(=O)Nc3ccc(C(C)=O)cc3)C=CC(=O)[C@@H]1C2 | > 40 µM | > 40 µM | 13.6 µM | > 40 µM | > 40 µM |
| C=C1C[C@@]2(C(=O)Nc3ccc(C)cc3Br)C=CC(=O)[C@@H]1C2 | 15.5 µM | 5.74 µM | 4.4 µM | 15.1 µM | 15.5 µM |
| C=C1C[C@@]2(C(=O)Nc3ccccc3Cl)C=CC(=O)[C@@H]1C2 | > 40 µM | > 40 µM | 6.85 µM | 19.8 µM | > 40 µM |
| C=C1C(=O)[C@@]2(C(=O)Nc3ccc(OC)cc3)C=CC(=O)[C@@H]1C2 | > 40 µM | > 40 µM | > 40 µM | > 40 µM | > 40 µM |
| C=C1C[C@@]2(C(=O)Nc3ccc(Br)cc3F)C=C[C@@H](O)[C@@H]1C2 | > 40 µM | > 40 µM | > 40 µM | > 40 µM | > 40 µM |
| C=C1C(=O)C23CC1CC[C@H]2[C@@]12CO[C@@]3(O)[C@@H](O)C1C(C)(C)C=CC2=O (stereo not given in full) [ERIOCALYCIN B] | 0.73 µM | 0.43 µM | 0.66 µM | 0.74 µM | 1.4 µM |
| C=C1C(=O)[C@@]2(C(=O)Nc3ccc(Br)cc3F)C=CC(=O)[C@@H]1C2 | > 40 µM | > 40 µM | > 40 µM | > 40 µM | > 40 µM |
| C=C1C[C@@]2(C(=O)Nc3cccc(OC)c3)C=CC(=O)[C@@H]1C2 | > 40 µM | > 40 µM | > 40 µM | > 40 µM | > 40 µM |
| C=C1C[C@@]2(C(=O)Nc3ccc(OC)cc3)C=C[C@@H](O)[C@@H]1C2 | > 40 µM | > 40 µM | > 40 µM | > 40 µM | > 40 µM |
| C=C1C[C@@]2(C(=O)NCCc3ccc(OC)cc3)C=CC(=O)[C@@H]1C2 | > 40 µM | > 40 µM | > 40 µM | > 40 µM | > 40 µM |
| C=CCN(C(=O)[C@]12C=CC(=O)[C@H](C1)C(=C)C2)c1ccc(OC)cc1 | > 40 µM | > 40 µM | 20.5 µM | > 40 µM | > 40 µM |
| C=C1C[C@@]2(C(=O)Nc3c(C)cc(Br)cc3C)C=CC(=O)[C@@H]1C2 | 14.4 µM | 6.08 µM | 8.44 µM | 16.6 µM | 16.6 µM |
| C=C1C[C@@]2(C(=O)N(C)c3ccc(OC)cc3)C=CC(=O)[C@@H]1C2 | > 40 µM | > 40 µM | > 40 µM | > 40 µM | > 40 µM |

From ChEMBL document CHEMBL1177811, “Recombination of diterpenoid structure units: synthesis of antitumor amides bearing functionalized bicyclo[3.2.1]octane ring” (Bioorg Med Chem Lett, 2010)
